Key:
[1] = target: T1, Angiotensin-converting enzyme (Rattus norvegicus) (UniProt P47820); assay: Change in mean arterial blood pressure (MABP) after 20 mg/kg (po) dosage in Aorta-Coated renal hypertensive rat at 2.0 h; format: functional, organism-based; design: dose 20 mg/kg
T1 sequence (whole entry): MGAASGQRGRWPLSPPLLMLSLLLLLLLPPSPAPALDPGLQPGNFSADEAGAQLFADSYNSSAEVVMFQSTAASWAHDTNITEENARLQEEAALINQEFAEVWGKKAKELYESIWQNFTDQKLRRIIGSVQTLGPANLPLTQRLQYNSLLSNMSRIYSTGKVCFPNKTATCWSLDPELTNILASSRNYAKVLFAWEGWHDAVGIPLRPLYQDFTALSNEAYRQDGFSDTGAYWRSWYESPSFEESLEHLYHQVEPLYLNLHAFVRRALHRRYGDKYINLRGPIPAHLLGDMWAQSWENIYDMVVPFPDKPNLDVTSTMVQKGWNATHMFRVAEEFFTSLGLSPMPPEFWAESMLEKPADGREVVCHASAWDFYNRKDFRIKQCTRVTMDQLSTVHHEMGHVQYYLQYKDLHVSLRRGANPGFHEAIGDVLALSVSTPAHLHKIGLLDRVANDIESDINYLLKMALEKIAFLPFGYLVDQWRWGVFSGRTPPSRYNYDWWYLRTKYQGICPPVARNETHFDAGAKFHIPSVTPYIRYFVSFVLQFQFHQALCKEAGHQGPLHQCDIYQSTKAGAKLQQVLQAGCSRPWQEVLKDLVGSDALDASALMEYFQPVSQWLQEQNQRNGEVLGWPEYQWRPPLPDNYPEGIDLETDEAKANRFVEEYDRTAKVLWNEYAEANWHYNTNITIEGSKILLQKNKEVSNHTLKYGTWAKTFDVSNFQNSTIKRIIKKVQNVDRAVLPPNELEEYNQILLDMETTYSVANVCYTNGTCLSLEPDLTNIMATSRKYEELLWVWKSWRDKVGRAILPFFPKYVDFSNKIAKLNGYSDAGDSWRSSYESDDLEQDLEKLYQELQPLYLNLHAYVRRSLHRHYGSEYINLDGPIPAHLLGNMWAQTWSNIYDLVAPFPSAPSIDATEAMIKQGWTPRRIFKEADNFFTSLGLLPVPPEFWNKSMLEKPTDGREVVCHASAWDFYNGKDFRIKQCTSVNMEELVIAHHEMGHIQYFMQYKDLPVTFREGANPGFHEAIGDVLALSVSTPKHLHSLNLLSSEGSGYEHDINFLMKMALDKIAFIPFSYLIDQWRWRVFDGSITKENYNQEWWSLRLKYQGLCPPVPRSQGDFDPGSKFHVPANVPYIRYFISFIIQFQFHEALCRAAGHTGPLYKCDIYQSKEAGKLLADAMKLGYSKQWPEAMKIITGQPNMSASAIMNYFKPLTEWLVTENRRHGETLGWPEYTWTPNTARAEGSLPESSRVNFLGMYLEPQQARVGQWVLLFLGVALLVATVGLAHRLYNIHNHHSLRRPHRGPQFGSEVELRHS
Summary of the method: (§1)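 Oral gavage to conscious, unrestrained rats made hypertensive by complete aortic ligation between the renal artery origins; only rats with MABP ≥150 mmHg on days 4–6 after coarctation used. Vehicle: ethanol, polyethylene glycol, Tween-80, diluted with saline. Direct arterial pressure via indwelling carotid cannula implanted 24 h earlier; change vs vehicle controls, means ± standard error, unpaired Student's t test.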

[2] = target: T1, Angiotensin-converting enzyme (Rattus norvegicus); assay: (§2) Change in mean arterial blood pressure (MABP) after 20 mg/kg (po) dosage in Aorta-Coated renal hypertensive rat at 0.5 h; format: functional, organism-based; design: dose 20 mg/kg; summary of the method: as §1
Rattus norvegicus = assay: as §2; format: functional; summary of the method: as §1

Compound `CC(=O)S[C@H](C(=O)c1ccc(Br)cc1)[C@@H](C)C(=O)N1CCC[C@H]1C(=O)O` has a Delta MABP [1] of -26.7 mmHg and a Delta MABP [2] of -23.5 mmHg.
`O=C(SC(CC(=O)N1CCCC1C(=O)O)C(=O)c1ccc(Br)cc1)c1ccccc1` (stereo not given) gave a Delta MABP [1] of -14.3 mmHg and a Delta MABP [2] of -10 mmHg.
`CC(=O)SC(CC(=O)N1CCCC1C(=O)O)C(=O)c1ccc(F)cc1` (stereo not given) showed a Delta MABP [1] of -14.7 mmHg and a Delta MABP [2] of -15.8 mmHg.
Compound `CC(=O)SC(CC(=O)N1CCCC1C(=O)O)C(=O)c1ccc(Br)cc1` (stereo not given) has a Delta MABP [1] of -10.4 mmHg and a Delta MABP [2] of -18.3 mmHg.
In the case of `COc1ccc(C(=O)C(CC(=O)N2CCCC2C(=O)O)SC(C)=O)cc1F` (stereo not given), the Delta MABP [1] is reported as -11 mmHg and the Delta MABP [2] is reported as -12.7 mmHg.
`CC(=O)S[C@@H](C(=O)c1cccc(F)c1)[C@@H](C)C(=O)N1CCC[C@H]1C(=O)O` was tested, and the Delta MABP [2] was -17.5 mmHg.
In the case of `CC(=O)SC(CC(=O)N1CCCC1C(=O)O)C(=O)c1ccc(Cl)cc1` (stereo not given), the “Delta MABP” value (Rattus norvegicus) is reported as -17.33 mmHg and the Delta MABP [1] is reported as -11.7 mmHg.
`O=C(SC(CC(=O)N1CCCC1C(=O)O)C(=O)c1ccccc1)c1ccccc1` (stereo not given) showed a Delta MABP [1] of -22.7 mmHg and a Delta MABP [2] of -1 mmHg.
For `CC(=O)S[C@H](C(=O)c1ccccc1)[C@@H](C)C(=O)N1CCC[C@H]1C(=O)O`, the Delta MABP [1] was -23.2 mmHg and the Delta MABP [2] was -23 mmHg.
Compound `CC(=O)S[C@H](C(=O)c1cccc(F)c1)[C@@H](C)C(=O)N1CCC[C@H]1C(=O)O` has a Delta MABP [1] of -28 mmHg and a Delta MABP [2] of -24.8 mmHg.
Work on `CC(=O)SC(CC(=O)N1CCCC1C(=O)O)C(=O)c1ccccc1` (stereo not given) yielded a Delta MABP (Rattus norvegicus) of -19.2 mmHg and a Delta MABP [1] of -5.25 mmHg.
With `CC(=O)SC(CC(=O)N1CCCC1C(=O)O)C(=O)c1cccc(F)c1` (stereo not given) the Delta MABP [1] was -5.43 mmHg and the Delta MABP [2] was -17 mmHg.
For `O=C(SC(CC(=O)N1CCCC1C(=O)O)C(=O)c1cccc(F)c1)c1ccccc1` (stereo not given), the Delta MABP [1] was 3.75 mmHg and the Delta MABP [2] was -41 mmHg.
`O=C(c1ccc(Br)cc1)C(S)CC(=O)N1CCCC1C(=O)O` (stereo not given) was tested, and the Delta MABP [1] was -12 mmHg and the Delta MABP [2] was -8.8 mmHg.
`CC(=O)SC(CC(=O)N1CCCC1C(=O)O)C(=O)c1cccc(C(F)(F)F)c1` (stereo not given) gave a Delta MABP [1] of -0.83 mmHg and a Delta MABP [2] of -17.5 mmHg.
With `CC(=O)S[C@@H](C(=O)c1ccccc1)[C@@H](C)C(=O)N1CCC[C@H]1C(=O)O` the Delta MABP [1] was -17.1 mmHg and the Delta MABP [2] was -22.4 mmHg.
Compound `CC(=O)SC(CC(=O)N1CCCC1C(=O)O)C(=O)c1ccc2c(c1)CCC2` (stereo not given) has a Delta MABP [1] of -30 mmHg and a Delta MABP [2] of -18.5 mmHg.
With `O=C(SC(CC(=O)N1CCCC1C(=O)O)C(=O)c1ccc(F)cc1)c1ccccc1` (stereo not given) the Delta MABP [1] was -6.5 mmHg and the Delta MABP [2] was -12 mmHg.
For `C[C@H](CS)C(=O)N1CCC[C@H]1C(=O)O`, the Delta MABP [1] was -21.7 mmHg and the Delta MABP [2] was -27.7 mmHg.
In the case of `CC(=O)SC(CC(=O)N1CCCC1C(=O)O)C(=O)c1ccc2ccccc2c1` (stereo not given), the Delta MABP [1] is reported as -6.67 mmHg and the Delta MABP [2] is reported as -17.3 mmHg.
With `CC(=O)S[C@@H](C(=O)c1ccc(Br)cc1)[C@@H](C)C(=O)N1CCC[C@H]1C(=O)O` the Delta MABP [1] was -31.3 mmHg and the Delta MABP [2] was -27.1 mmHg.
For `CC(=O)SC(CC(=O)N1CCCC1C(=O)O)C(=O)c1ccc(C(C)(C)C)cc1` (stereo not given), the Delta MABP [1] was -19.2 mmHg and the Delta MABP [2] was -30 mmHg.
`CC(=O)SC(C(=O)c1ccc(Cl)cc1)C(C)C(=O)N1CCCC1C(=O)O` (stereo not given) gave a Delta MABP [1] of -30.5 mmHg and a Delta MABP [2] of -24 mmHg.

Source: ChEMBL document CHEMBL1122345, “Antihypertensive agents: angiotensin converting enzyme inhibitors. 1-[3-(Acylthio)-3-aroylpropionyl]-L-prolines” (J Med Chem, 1983)
